Measured values pooled from the literature.
Protocols differ between the studies behind these lines.
Read-out: cell growth or viability

| Compound | cell line | method | time | pH | CC50 [µM] |
| --- | --- | --- | --- | --- | --- |
| O=C(CCCCCCC(=O)Nc1ccccc1)NO | LLC-MK2 | MTS | 48 h | – | 5.94 |
| CCOC(=O)c1cnc2ccc(-c3ccc(C(C)C)cc3)cc2c1 | RD | ATP luminescence | 72 h | – | > 2.5 |
| CCN(CC)c1ccc(C(=O)NCCc2c(C)[nH]c3ccccc23)cc1 | C6 glioma | – | – | – | < 500 |
| CCOC(=O)c1csc(NN=Cc2cccc(OC)c2)n1 | LLC-MK2 | MTT | 96 h | pH 7.2 | 641 |
| Cc1cc2ccccc2n1CCNC(=O)c1ccc(N2CCOCC2)c(F)c1 | C6 glioma | – | – | – | < 500 |
| O=c1[nH]cc(F)c(=O)[nH]1 | Caco-2 | crystal violet | 72 h | – | 390 |
| CCOC(=O)c1csc(NN=C(C)c2ccccc2)n1 | LLC-MK2 | MTT | 96 h | pH 7.2 | 292 |
| CN1CCc2c(c3ccccc3n2Cc2ccc(C(=O)NO)cc2)C1 | LLC-MK2 | MTS | 48 h | – | > 20 |
| CCC[C@H](NC(=O)[C@@H](NC(=O)[C@@H](NC(=O)CC12CC3CC(CC(C3)C1)C2)C(C)(C)C)C1CCCCC1)C(=O)C(=O)NC1CC1 | RD | neutral red | – | – | < 2 |
| CCc1nc(-c2cnc3ccc(-c4ccccc4N)cc3c2)no1 | RD | ATP luminescence | 72 h | – | 21 |
| CCOC(=O)CC1SC(=NN=C2CCCc3ccccc32)NC1=O (centres unmarked) | LLC-MK2 | MTT | 96 h | pH 7.2 | 280 |
| CCC[C@H](NC(=O)[C@H](CC1CCCCC1)NC(=O)[C@@H](NC(=O)CC12CC3CC(CC(C3)C1)C2)C(C)(C)C)C(=O)C(=O)NC1CC1 | RD | neutral red | – | – | < 2 |
| Cc1cn([C@H]2C[C@H](N=[N+]=[N-])[C@@H](CO)O2)c(=O)[nH]c1=O | Caco-2 | crystal violet | 72 h | – | 56.1 |
| CCOC(=O)CC1SC(=NN=Cc2cccc(O)c2)NC1=O (centres unmarked) | LLC-MK2 | MTT | 96 h | pH 7.2 | 614 |
